Assay [1] concerns the target T1, Nuclear factor NF-kappa-B p105 subunit (Mus musculus) (UniProt P25799).
T1 sequence (whole entry): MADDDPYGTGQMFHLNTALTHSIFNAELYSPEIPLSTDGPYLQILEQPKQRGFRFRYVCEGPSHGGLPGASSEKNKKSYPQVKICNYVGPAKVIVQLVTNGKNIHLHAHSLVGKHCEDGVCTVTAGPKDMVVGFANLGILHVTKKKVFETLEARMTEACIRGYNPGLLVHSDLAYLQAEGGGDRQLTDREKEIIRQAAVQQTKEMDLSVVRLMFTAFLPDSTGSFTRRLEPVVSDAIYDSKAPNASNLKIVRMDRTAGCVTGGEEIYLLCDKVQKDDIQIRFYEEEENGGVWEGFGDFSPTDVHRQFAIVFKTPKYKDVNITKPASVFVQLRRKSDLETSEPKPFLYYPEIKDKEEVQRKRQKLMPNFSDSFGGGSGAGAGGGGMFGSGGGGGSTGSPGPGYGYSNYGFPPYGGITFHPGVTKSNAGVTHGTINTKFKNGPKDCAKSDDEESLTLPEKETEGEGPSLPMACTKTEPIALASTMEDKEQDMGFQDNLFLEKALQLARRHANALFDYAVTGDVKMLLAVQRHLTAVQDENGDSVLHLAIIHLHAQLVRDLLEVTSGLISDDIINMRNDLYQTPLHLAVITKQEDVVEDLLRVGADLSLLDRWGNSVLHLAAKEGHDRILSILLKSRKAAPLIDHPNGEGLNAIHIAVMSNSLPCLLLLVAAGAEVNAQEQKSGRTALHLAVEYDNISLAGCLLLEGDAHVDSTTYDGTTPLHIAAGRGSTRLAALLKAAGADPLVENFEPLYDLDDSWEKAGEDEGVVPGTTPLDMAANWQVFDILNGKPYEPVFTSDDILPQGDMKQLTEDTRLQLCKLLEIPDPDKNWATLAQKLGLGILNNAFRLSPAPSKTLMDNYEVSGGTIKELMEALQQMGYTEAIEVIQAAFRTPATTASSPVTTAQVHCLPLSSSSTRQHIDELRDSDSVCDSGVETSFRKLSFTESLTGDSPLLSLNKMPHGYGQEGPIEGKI
Nature of the assay: Inhibition of LPS-induced NF-kappaB p50 binding to DNA in mouse RAW264.7 cells at 10 to 40 uM after 1.5 hrs by spectrophotometry in presence of mutant oligonucleotide. The assay is classed as cell-based.

In assay [2] the target is T1, Nuclear factor NF-kappa-B p105 subunit (Mus musculus). Nature of the assay: Inhibition of LPS-induced NFkappaB P50 protein nuclear translocation in mouse RAW264.7 cells at 20 uM after 30 mins by Western blotting analysis relative to control. It counts as cell-based. In short, it runs like this: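 Macrophages were exposed to compound for 30 min before LPS stimulation, with proteins extracted 30 min later. Nuclear extracts were prepared in Tris/KCl/NP-40 lysis buffer, then 420 mM NaCl buffer, and the cytosolic fraction was kept for IκB-α. Western blot on PVDF with ECL detection. Tests in triplicate; representative of three separate experiments.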
A general note: A western blot detects proteins with antibodies after separation by electrophoresis.

Assay [3] concerns Mus musculus. Nature of the assay: Antiinflammatory activity in ICR mouse ear edema model assessed as inhibition of TPA-induced ear edema at 10 mg/kg, po administered 30 mins prior to TPA challenge measured after 4 hrs relative to vehicle-treated control. The assay is classed as functional. An outline of the steps: (§1)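 ICR mice (male, 18−20 g, 5 weeks old) dosed orally 30 min before TPA (1.0 μg in 20 μL acetone) was applied to inner and outer surfaces of the right ear. Killed by cervical dislocation after 4 h. Edema taken as the weight of a 5 mm punch biopsy of the right ear over the left. Ear homogenates were Western blotted for iNOS, COX-2 and IL-1β.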

In assay [4] the test system is RAW264.7. Nature of the assay: Antiinflammatory activity in mouse RAW264.7 cells assessed as inhibition LPS-induced IL-1beta protein expression at 40 uM after 4 hrs by Western blotting analysis. The assay is classed as functional. An outline of the steps:
(§2)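 RAW 264.7 cells stimulated with LPS (1 μg/mL) with or without compound for 4 h. Lysates were resolved by 6−15% SDS-PAGE and blotted to PVDF. Blocked in 5% milk/PBST, primary antibody overnight at 4 °C, secondary antibody 2 h, detected by ECL. Triplicate, representative of three experiments.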

Assay [5] deals with MAP kinase p38 (Mus musculus) (UniProt P47811+O08911+Q9WUI1+Q9Z1B7). Nature of the assay: Inhibition LPS-induced p38 kinase phosphorylation in mouse RAW264.7 cells at 10 to 40 uM administered 30 mins prior to LPS challenge measured after 30 mins by Western blotting analysis. The assay is classed as cell-based. In short, it runs like this: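 RAW 264.7 cells pretreated with compound for 30 min, then stimulated with LPS for an additional 30 min. Lysates resolved by 6−15% SDS-PAGE and blotted to PVDF. Primary antibodies were applied overnight at 4 °C and secondary antibodies for 2 h at room temperature. Detection by ECL. Tests in triplicate; blots representative of three separate experiments.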

Assay [6] relates to Mus musculus. Nature of the assay: Antiinflammatory activity in ICR mouse ear edema model assessed as inhibition of TPA-induced COX2 protein expression in ear tissue at 10 to 20 mg/kg, po administered 30 mins prior to TPA challenge measured after 4 hrs by Western blotting analysis relative to vehicle-treated control. It counts as functional, organism-based. In short, it runs like this:
as §1

Assay [7] concerns Rattus norvegicus. Nature of the assay: Antiinflammatory activity in rat paw edema model assessed as inhibition of carrageenan-induced COX2 protein expression in paw tissue at 20 mg/kg, po administered 30 mins prior to carrageenan challenge measured after 6 hrs by Western blotting analysis relative to vehicle-treated control. Also on record: dose 20 mg/kg. It counts as functional, organism-based. In short, it runs like this:
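SD rats received compound orally in 0.5% CMC-Na 30 min before subplantar injection of 0.1 mL 1% carrageenan in saline. Paws were removed at 6 h, homogenized, and iNOS, COX-2 and IL-1β were assessed by Western blot. Triplicate, representative of three experiments.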

The test system of assay [8] is RAW264.7. Nature of the assay: Antiinflammatory activity in mouse RAW264.7 cells assessed as inhibition LPS-induced IL-1beta protein expression at 20 uM after 4 hrs by Western blotting analysis. The assay is classed as functional. An outline of the steps:
as §2

Assay [9] relates to RAW264.7. Nature of the assay: Antiinflammatory activity in mouse RAW264.7 cells assessed as inhibition of LPS-induced iNOS mRNA expression at 10 uM after 5 hrs by RT-PCR analysis relative to control. The assay is classed as functional. An outline of the steps: (§3)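 RAW 264.7 cells exposed to 1 μg/mL LPS with or without compound for 5 h. Total RNA was analysed by RT-PCR: 25−30 cycles with annealing at 55 °C. Products were separated on 2% agarose gel with SYBR-Safe staining. Experiments in triplicate.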

Assay [10] concerns RAW264.7. Nature of the assay: Antiinflammatory activity in mouse RAW264.7 cells assessed as inhibition of LPS-induced COX2 mRNA expression at 20 uM after 5 hrs by RT-PCR analysis relative to control. The assay is classed as functional. In short, it runs like this:
as §3

The subject of assay [11] is Rattus norvegicus. Nature of the assay: Antiinflammatory activity in rat paw edema model assessed as inhibition of carrageenan-induced paw edema at 20 mg/kg, po administered 30 mins prior to carrageenan challenge measured after 4 hrs relative to vehicle-treated control. It counts as functional. In short, it runs like this:
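Male Sprague–Dawley rats (150–170 g, 5 weeks old); compound dissolved in 0.5% CMC-Na and given orally 30 min before subplantar injection of 0.1 mL 1% carrageenan suspension in saline into the right hind paw, with saline injected into the left. Paw volume read by plethysmometer at 0 h and up to 6 h; n = 6.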
On the technique in general: Carrageenan injected into the paw causes an acute inflammation.

The subject of assay [12] is RAW264.7. Nature of the assay: Antiinflammatory activity in mouse RAW264.7 cells assessed as inhibition of LPS-induced COX2 mRNA expression at 40 uM after 5 hrs by RT-PCR analysis relative to control. The assay is classed as functional. In short, it runs like this:
as §3

In general, inhibition in vivo refers to the percentage by which the read-out fell short of the control.

Structures are written as SMILES. Activity calls are given as the source filed them. The rule behind the calls is not given here.

In the case of `C=C1C(=O)O[C@@H]2[C@@H]3[C@@]4(C=C[C@@]3(C)[C@]3(C4)C(=O)O[C@@H]4[C@H]5C(C)=CC[C@H]5[C@](C)(O)C[C@H](OC(C)=O)[C@H]43)[C@](C)(O)CC[C@@H]12`, the inhibition entry in assay [1], in assay [6] and in assay [7] was “Active” each time. The fold change (FC) in assay [2] is 0.21; in assay [4], 0.65; in assay [8], 0.67; in [9], 0.74; in assay [10] it was 0.58; in assay [12], 0.22. Further, the inhibition in vivo at 10 mg/kg in [3] was 43%. Also, the inhibition entry in assay [5] was “inactive”. Moreover, the inhibition in vivo at 20 mg/kg in [11] was 35%.

These data come from ChEMBL document CHEMBL3259611, “Suppression of inflammatory responses by handelin, a guaianolide dimer from Chrysanthemum boreale, via downregulation of NF-κB signaling and pro-inflammatory cytokine production” (J Nat Prod, 2014).
